The values below come from ChEMBL document CHEMBL1137826, “A new class of acyclic 2-alkyl-1,1,2-triaryl (Z)-olefins as selective cyclooxygenase-2 inhibitors” (J Med Chem, 2004).

For test [1], the species on record is Rattus norvegicus. The test can be described thus: animal or person. The following applies: Abdomen, po, 0.5 h, read-out: Inhibition.
In test [2] the target is T1, Prostaglandin G/H synthase 1 (Ovis aries, UniProt P05979).
T1 sequence (P05979 whole entry): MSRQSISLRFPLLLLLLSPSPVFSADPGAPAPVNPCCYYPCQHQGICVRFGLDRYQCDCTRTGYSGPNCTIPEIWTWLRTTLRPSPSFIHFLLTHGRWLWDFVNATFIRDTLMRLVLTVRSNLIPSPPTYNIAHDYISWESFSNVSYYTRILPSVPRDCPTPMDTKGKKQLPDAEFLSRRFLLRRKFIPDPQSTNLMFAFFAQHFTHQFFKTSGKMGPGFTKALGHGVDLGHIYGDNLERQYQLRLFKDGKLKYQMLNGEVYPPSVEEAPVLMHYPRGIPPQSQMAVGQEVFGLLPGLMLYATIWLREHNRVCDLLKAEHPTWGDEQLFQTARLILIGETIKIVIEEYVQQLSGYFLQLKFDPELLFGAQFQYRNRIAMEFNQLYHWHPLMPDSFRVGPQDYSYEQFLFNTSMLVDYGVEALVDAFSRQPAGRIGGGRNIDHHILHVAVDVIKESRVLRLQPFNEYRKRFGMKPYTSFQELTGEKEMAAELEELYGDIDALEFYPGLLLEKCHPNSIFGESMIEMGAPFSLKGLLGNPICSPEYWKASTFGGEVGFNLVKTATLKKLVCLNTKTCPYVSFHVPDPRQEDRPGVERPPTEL
The test can be described thus: In vitro inhibition of ovine prostaglandin G/H synthase 1.

The subject of test [3] is Rattus norvegicus. The test can be described thus: Percent inhibition of 4% sodium chloride-induced abdominal constriction in rat after 60 min of 5 mg/kg oral dose of the compound. The following applies: Abdomen, 1 h. Format: functional. Put shortly:
(§1)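 Test compound given to rats orally at 5 mg/kg before 4% NaCl-induced writhing (abdominal constriction).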

For test [4], the target named is T2, Prostaglandin G/H synthase 2 (Rattus norvegicus) (UniProt P35355).
T2 sequence (whole entry): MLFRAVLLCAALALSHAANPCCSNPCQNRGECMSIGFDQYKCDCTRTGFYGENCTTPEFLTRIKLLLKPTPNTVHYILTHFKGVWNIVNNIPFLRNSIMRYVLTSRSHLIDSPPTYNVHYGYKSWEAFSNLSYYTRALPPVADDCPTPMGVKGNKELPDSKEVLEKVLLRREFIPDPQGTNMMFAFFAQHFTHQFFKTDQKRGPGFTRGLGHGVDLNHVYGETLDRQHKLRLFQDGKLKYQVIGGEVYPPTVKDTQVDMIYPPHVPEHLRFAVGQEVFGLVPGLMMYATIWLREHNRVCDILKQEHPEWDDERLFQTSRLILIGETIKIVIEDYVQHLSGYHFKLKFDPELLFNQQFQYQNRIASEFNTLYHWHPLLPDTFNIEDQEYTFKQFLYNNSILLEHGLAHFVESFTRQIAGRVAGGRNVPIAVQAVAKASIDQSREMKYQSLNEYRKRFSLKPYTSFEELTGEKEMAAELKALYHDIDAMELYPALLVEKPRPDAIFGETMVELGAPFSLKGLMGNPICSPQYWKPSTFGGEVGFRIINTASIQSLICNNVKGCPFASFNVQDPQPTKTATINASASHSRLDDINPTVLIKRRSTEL

Test [5] concerns Rattus norvegicus. In words: Percent inhibition of 4% sodium chloride-induced abdominal constriction in rat after 30 min of 5 mg/kg oral dose of the compound. Format: functional. The following applies: Abdomen, 0.5 h. Put shortly: as §1

In the case of `Cc1ccc(-c2cc(C(F)(F)F)nn2-c2ccc(S(N)(=O)=O)cc2)cc1` [CELECOXIB], the inhibition in vivo at 50 mg/kg in the test listed under Rattus norvegicus [1] came out at 69.3%.

Broadly, the IC50 is the concentration that gives 50% inhibition. Read a low IC50 as greater potency. For `CCCC/C(=C(\c1ccccc1)c1ccc(S(C)(=O)=O)cc1)c1ccccc1`, the IC50 in test [2] amounted to 30 µM.

Consider `CC/C(=C(\c1ccccc1)c1ccc(S(C)(=O)=O)cc1)c1ccc(OC(C)=O)cc1`, for which the inhibition in vivo at 5 mg/kg in the test on Rattus norvegicus [3] amounted to 57.5%; in the test on Rattus norvegicus [5], 60%. For the same compound, the ID50 in test [4] amounted to 1.3 mg/kg. For the same compound, the IC50 in test [2] was 0.25 µM.

In test [2], `CCCC/C(=C(\c1ccccc1)c1ccc(S(C)(=O)=O)cc1)c1ccc(OC(C)=O)cc1` registered an IC50 greater than 100 µM.

With `CC/C(=C(\c1ccccc1)c1ccc(S(C)(=O)=O)cc1)c1ccccc1`, the inhibition in vivo at 5 mg/kg came to 50% in the test on Rattus norvegicus [3] and 38.8% in the test with Rattus norvegicus [5]. The ID50 in test [4] was found to be 1.9 mg/kg. Also, the IC50 in test [2] is greater than 100 µM.

Consider `CCCCCCCC/C(=C(\c1ccccc1)c1ccc(S(C)(=O)=O)cc1)c1ccccc1`, for which, in test [2], the IC50 is greater than 100 µM.

Take `CCCCCC/C(=C(\c1ccccc1)c1ccc(S(C)(=O)=O)cc1)c1ccccc1`: the inhibition in vivo at 5 mg/kg in the test on Rattus norvegicus [3] worked out at 35.4%; in the test on Rattus norvegicus [5], 33.3%. Further, the ID50 in test [4] was found to be 1.1 mg/kg. The compound further showed an IC50 in test [2] greater than 100 µM.

With `CCC/C(=C(\c1ccccc1)c1ccc(S(C)(=O)=O)cc1)c1ccccc1`, in test [2], the IC50 is greater than 100 µM.
